According to ChEMBL document CHEMBL1146459, “Production of biologically active taxoids by a callus culture of Taxus cuspidata” (2004):

Tests used:
[1] = Reversal of multidrug resistance in human 2780AD cells assessed as [3H]vincristine accumulation at 0.1 ug/mL after 2 hrs relative to control; format: functional, A2780 ADR
Summary of the method: (§1)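 Multidrug-resistant human ovarian cancer 2780AD cells were exposed to taxoids at 0.1, 1 or 10 µg/mL. Radiolabelled vincristine accumulated in the cells was measured as dpm/well, using means of triplicate determinations. Results are expressed as % of vincristine accumulated relative to the control experiment. They were also scored on a seven-level index according to the range of relative accumulation.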

[2] = Reversal of multidrug resistance in human 2780AD cells assessed as [3H]vincristine accumulation at 1 ug/mL after 2 hrs relative to control; format: functional, A2780 ADR; summary of the method: as §1
[3] = Reversal of multidrug resistance in human 2780AD cells assessed as [3H]vincristine accumulation at 10 ug/mL after 2 hrs relative to control; format: functional, A2780 ADR; summary of the method: as §1
[4] = Reversal of multidrug resistance in human 2780AD cells assessed as [3H]vincristine accumulation at 0.1 ug/mL after 2 hrs relative to verapamil; format: functional, A2780 ADR
[5] = Reversal of multidrug resistance in human 2780AD cells assessed as [3H]vincristine accumulation at 10 ug/mL after 2 hrs relative to verapamil; format: functional, A2780 ADR
MCF7 = test: Growth inhibition of human MCF7 cells after 48 hrs by SRB assay; format: functional; details: MCF7, 48 h
SNB-78 = test: Growth inhibition of human SNB78 cells after 48 hrs by SRB assay; format: functional; details: SNB-78, 48 h
HCC 2998 = test: Growth inhibition of human HCC2998 cells after 48 hrs by SRB assay; format: functional; details: HCC 2998, 48 h
KM12 = test: Growth inhibition of human KM12 cells after 48 hrs by SRB assay; format: functional; details: KM12, 48 h
HT-29 = test: Growth inhibition of human HT-29 cells after 48 hrs by SRB assay; format: functional; details: HT-29, 48 h
NCI-H23 = test: Growth inhibition of human NCI-H23 cells after 48 hrs by SRB assay; format: functional; details: NCI-H23, 48 h
NCI-H226 = test: Growth inhibition of human NCI-H226 cells after 48 hrs by SRB assay; format: functional; details: NCI-H226, 48 h
A549 = test: Growth inhibition of human A549 cells after 48 hrs by SRB assay; format: functional; details: A549, 48 h
DMS-273 = test: Growth inhibition of human DMS273 cells after 48 hrs by SRB assay; format: functional; details: DMS-273, 48 h
DMS-114 = test: Growth inhibition of human DMS114 cells after 48 hrs by SRB assay; format: functional; details: DMS-114, 48 h
LOX IMVI = test: Growth inhibition of human LOXIMVI cells after 48 hrs by SRB assay; format: functional
OVCAR-5 = test: Growth inhibition of human OVCAR5 cells after 48 hrs by SRB assay; format: functional; details: OVCAR-5, 48 h
SK-OV-3 = test: Growth inhibition of human SKOV3 cells after 48 hrs by SRB assay; format: functional; details: SK-OV-3, 48 h
St-4 = test: Growth inhibition of human St-4 cells after 48 hrs by SRB assay; format: functional; details: St-4, 48 h
MKN-7 = test: Growth inhibition of human MKN7 cells after 48 hrs by SRB assay; format: functional; details: MKN-7, 48 h
DU-145 = test: Growth inhibition of human DU145 cells after 48 hrs by SRB assay; format: functional; details: DU-145, 48 h
PC-3 = test: Growth inhibition of human PC3 cells after 48 hrs by SRB assay; format: functional; details: PC-3, 48 h
[6] = read-out: LC50 (the source's name)
[7] = read-out: pLC50 (the source's name) (converted)

C=C1[C@@H](OC(C)=O)CC[C@]2(C)[C@@H]1C[C@@H]1C[C@H](OC(C)=O)C(C)=C([C@@H](O)[C@@H]2OC(=O)/C=C/c2ccccc2)C1(C)C
5.13 µM: GI50 (MKN-7; read-out: pGI50 (converted))
21 µM: GI50 (NCI-H226; read-out: GI50)
24 µM: GI50 (St-4; read-out: GI50) | GI50 (St-4; read-out: pGI50 (converted))
6.4 µM: GI50 (KM12; read-out: GI50)
26.3 µM: GI50 (HCC 2998; read-out: pGI50 (converted))
3.16 µM: GI50 (SNB-78; read-out: pGI50 (converted))
26 µM: GI50 (HCC 2998; read-out: GI50)
> 100 µM: CC50 (MCF7; [6]) | CC50 (MCF7; read-out: pLC50 (converted)) | CC50 (KM12; [6]) | CC50 (KM12; read-out: pLC50 (converted)) | CC50 (HT-29; [6]) | CC50 (HT-29; read-out: pLC50 (converted)) | GI50 (NCI-H23; read-out: GI50) | GI50 (NCI-H23; read-out: pGI50 (converted)) | GI50 (SK-OV-3; read-out: GI50) | GI50 (SK-OV-3; read-out: pGI50 (converted)) | GI50 (DU-145; read-out: GI50) | GI50 (DU-145; read-out: pGI50 (converted))
3.2 µM: GI50 (SNB-78; read-out: GI50)
43 µM: GI50 (HT-29; read-out: GI50)
5.25 µM: GI50 (PC-3; read-out: pGI50 (converted))
38 µM: GI50 (LOX IMVI; read-out: GI50) | GI50 (LOX IMVI; read-out: pGI50 (converted))
9.3 µM: GI50 (MCF7; read-out: GI50)
32.4 µM: GI50 (OVCAR-5; read-out: pGI50 (converted))
6.46 µM: GI50 (KM12; read-out: pGI50 (converted))
4.2 µM: GI50 (DMS-273; read-out: GI50)
5.1 µM: GI50 (MKN-7; read-out: GI50)
4.17 µM: GI50 (DMS-273; read-out: pGI50 (converted))
122%: Activity [5]
9.33 µM: GI50 (MCF7; read-out: pGI50 (converted))
100 µM: TGI (MCF7; read-out: TGI) | TGI (MCF7; read-out: pTGI (converted)) | TGI (SNB-78; read-out: TGI) | TGI (SNB-78; read-out: pTGI (converted)) | CC50 (HCC 2998; [6]) | TGI (HCC 2998; read-out: TGI) | CC50 (HCC 2998; [7]) | TGI (HCC 2998; read-out: pTGI (converted)) | TGI (KM12; read-out: TGI) | TGI (KM12; read-out: pTGI (converted)) | TGI (HT-29; read-out: TGI) | TGI (HT-29; read-out: pTGI (converted)) | CC50 (NCI-H23; [6]) | TGI (NCI-H23; read-out: TGI) | CC50 (NCI-H23; [7]) | TGI (NCI-H23; read-out: pTGI (converted)) | CC50 (NCI-H226; [6]) | TGI (NCI-H226; read-out: TGI) | CC50 (NCI-H226; [7]) | TGI (NCI-H226; read-out: pTGI (converted)) | CC50 (A549; [6]) | TGI (A549; read-out: TGI) | CC50 (A549; [7]) | TGI (A549; read-out: pTGI (converted)) | CC50 (DMS-273; [6]) | TGI (DMS-273; read-out: TGI) | CC50 (DMS-273; [7]) | TGI (DMS-273; read-out: pTGI (converted)) | CC50 (DMS-114; [6]) | TGI (DMS-114; read-out: TGI) | CC50 (DMS-114; [7]) | TGI (DMS-114; read-out: pTGI (converted)) | CC50 (LOX IMVI; [6]) | TGI (LOX IMVI; read-out: TGI) | CC50 (LOX IMVI; [7]) | TGI (LOX IMVI; read-out: pTGI (converted)) | TGI (OVCAR-5; read-out: TGI) | TGI (OVCAR-5; read-out: pTGI (converted)) | CC50 (SK-OV-3; [6]) | TGI (SK-OV-3; read-out: TGI) | CC50 (SK-OV-3; [7]) | TGI (SK-OV-3; read-out: pTGI (converted)) | CC50 (St-4; [6]) | TGI (St-4; read-out: TGI) | CC50 (St-4; [7]) | TGI (St-4; read-out: pTGI (converted)) | CC50 (MKN-7; [6]) | TGI (MKN-7; read-out: TGI) | CC50 (MKN-7; [7]) | TGI (MKN-7; read-out: pTGI (converted)) | CC50 (DU-145; [6]) | TGI (DU-145; read-out: TGI) | CC50 (DU-145; [7]) | TGI (DU-145; read-out: pTGI (converted)) | TGI (PC-3; read-out: TGI) | TGI (PC-3; read-out: pTGI (converted))
32 µM: GI50 (OVCAR-5; read-out: GI50)
9.55 µM: GI50 (A549; read-out: pGI50 (converted))
83.2 µM: GI50 (NCI-H226; read-out: pGI50 (converted))
5.2 µM: GI50 (PC-3; read-out: GI50)
7.76 µM: GI50 (DMS-114; read-out: pGI50 (converted))
7.8 µM: GI50 (DMS-114; read-out: GI50)
41.7 µM: GI50 (HT-29; read-out: pGI50 (converted))
9.6 µM: GI50 (A549; read-out: GI50)
399%: Activity [2]
648%: Activity [3]
139%: Activity [4]
162%: Activity [1]
